Laboratory results as given in ChEMBL document CHEMBL3393048, “Discovery of potent cytotoxic ortho-aryl chalcones as new scaffold targeting tubulin and mitosis with affinity-based fluorescence” (J Med Chem, 2014).
Activity calls are given as the source filed them. The rule behind the calls is not given here.

Columns and labels:
[1] = system: A549; test: Induction of apoptosis in human A549 cells assessed as apoptotic cells after 48 hrs by Annexin V-FITC/propidium iodide staining-based flow cytometry; type: functional, cell-based
[2] = system: MCF7; test: Antiproliferative activity against doxorubicin-resistant human MCF7 cells after 48 hrs by SRB method; type: functional, cell-based; details: MCF7, 48 h
Summary of the method: (§1)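 SRB assay. Cells in DMEM high glucose with 10% FBS were seeded at 5000/well and grown 24 h; a day-0 plate was fixed at that point. Compounds were added in triplicate for 48 h. IC50 came from nonlinear regression of dose–response curves from at least two independent experiments.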

[3] = system: A549; test: Antiproliferative activity against cis-platinum-resistant human A549 cells after 48 hrs by SRB method; type: functional, cell-based; details: A549, 48 h
Summary of the method: as §1, with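 “h. Cells were fixed with TCA at 4 °C for 1 h, stained with 0.4% SRB, and the dye was solubilized in 10 mM Tris pH 10.4. OD was read at 515 nm with day-0 OD subtracted.” for “h.”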

[4] = system: A549; test: Induction of apoptosis in human A549 cells assessed as necrotic cells at 0.75 uM after 48 hrs by Annexin V-FITC/propidium iodide staining-based flow cytometry (reference value: 0.06%); type: functional
[5] = system: A2780; test: Drug resistance index, ratio of IC50 for taxol-resistant human A2780 cells to IC50 for human A2780 cells; type: functional
Summary of the method: (§2)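 Drug resistance index = IC50 in the resistant line / IC50 in its parental line. […] Pairs: A549/CDDP vs A549, MCF-7/DOX vs MCF-7, A2780/TAX vs A2780, HCT-8/VCT vs HCT-8.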

[6] = system: A549; test: Induction of apoptosis in human A549 cells assessed as late apoptotic cells at 0.25 uM after 48 hrs by Annexin V-FITC/propidium iodide staining-based flow cytometry (reference value: 0.10%); type: functional
[7] = system: A549; test: Induction of apoptosis in human A549 cells assessed as early apoptotic cells at 0.75 uM after 48 hrs by Annexin V-FITC/propidium iodide staining-based flow cytometry (reference value: 0.47%); type: functional
[8] = system: A549; test: Induction of apoptosis in human A549 cells assessed as early apoptotic cells at 1 uM after 48 hrs by Annexin V-FITC/propidium iodide staining-based flow cytometry (reference value: 0.47%); type: functional
[9] = system: A549; test: Induction of apoptosis in human A549 cells assessed as late apoptotic cells at 0.75 uM after 48 hrs by Annexin V-FITC/propidium iodide staining-based flow cytometry (reference value: 0.10%); type: functional
[10] = system: A549; test: Cell cycle arrest in human A549 cells assessed as accumulation at G2/M phase at 7.81 to 250 nM after 24 hrs by Hoechst 33342 staining-based ArrayScanVTI analysis; type: functional
Summary of the method: (§3)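 A549 cells were seeded at 5000/well, cultured overnight, then treated 24 h over a 7.81–250 concentration series. Cells were fixed in prewarmed paraformaldehyde 10 min, permeabilized with Triton X-100, and nuclei stained with Hoechst 33342. Imaging was by ArrayScan VTI high-content analysis. Phase percentage = cells within a gated fluorescence intensity / total cells counted.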

[11] = system: A549; test: Induction of apoptosis in human A549 cells assessed as viable cells at 0.25 uM after 48 hrs by Annexin V-FITC/propidium iodide staining-based flow cytometry (reference value: 99.37%); type: functional; details: A549, 48 h, read-out: Activity
[12] = biological target: T1, Tubulin (Homo sapiens) (UniProt P68371+Q9H4B7+P0DPH7+P68366+Q13509+Q71U36+P04350+Q3ZCM7+P07437+P68363+Q9BQE3+Q6PEY2+Q13885+Q9BVA1+Q9BUF5); test: Binding affinity to tubulin (unknown origin) at 4 uM by fluorescence assay; type: protein-complex assay; details: TDE = time-dependent effect
Summary of the method: (§4)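 Intrinsic fluorescence on tubulin binding. Compounds were mixed with tubulin (4 μM or 8 μM) in general tubulin buffer and incubated 30 min. Readings were excitation 430/emission 510 nm or excitation 365/emission 465 nm, with kinetic reads from mixing. ΔF = stable emission minus tubulin-only fluorescence. Optimal wavelengths were set by wavelength scanning.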

[13] = Antiproliferative activity against human HCT8 cells after 48 hrs by SRB method; type: functional, cell-based; details: HCT-8, 48 h; summary of the method: as §1
[14] = system: A549; test: Induction of apoptosis in human A549 cells assessed as total apoptotic cells at 0.5 uM after 48 hrs by Annexin V-FITC/propidium iodide staining-based flow cytometry; type: functional
[15] = system: A549; test: Induction of apoptosis in human A549 cells assessed as total apoptotic cells at 0.25 uM after 48 hrs by Annexin V-FITC/propidium iodide staining-based flow cytometry; type: functional
[16] = Drug resistance index, ratio of IC50 for vincristine-resistant human HCT8 cells to IC50 for human HCT8 cells; type: functional, HCT-8; summary of the method: as §2
[17] = system: A549; test: Induction of apoptosis in human A549 cells assessed as early apoptotic cells at 0.5 uM after 48 hrs by Annexin V-FITC/propidium iodide staining-based flow cytometry (reference value: 0.47%); type: functional
[18] = system: A549; test: Induction of apoptosis in human A549 cells assessed as total apoptotic cells at 1 uM after 48 hrs by Annexin V-FITC/propidium iodide staining-based flow cytometry; type: functional
[19] = system: A549; test: Cell cycle arrest in human A549 cells assessed as accumulation at G2/M phase at 62.5 nM after 24 hrs by Hoechst 33342 staining-based ArrayScanVTI analysis; type: functional; summary of the method: as §3
[20] = system: A549; test: Induction of apoptosis in human A549 cells assessed as total apoptotic cells at 0.75 uM after 48 hrs by Annexin V-FITC/propidium iodide staining-based flow cytometry; type: functional
[21] = system: A549; test: Antiproliferative activity against human A549 cells after 48 hrs by SRB method; type: functional, cell-based; details: A549, 48 h
Summary of the method: as §1, with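 “h. Cells were fixed with TCA at 4 °C for 1 h, stained with 0.4% SRB, and the dye was solubilized in 10 mM Tris pH 10.4. OD was read at 515 nm with day-0 OD subtracted.” for “h.”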

[22] = system: A549; test: Drug resistance index, ratio of IC50 for cis-platinum-resistant human A549 cells to IC50 for human A549 cells; type: functional; summary of the method: as §2
[23] = system: A549; test: Induction of apoptosis in human A549 cells assessed as late apoptotic cells at 1 uM after 48 hrs by Annexin V-FITC/propidium iodide staining-based flow cytometry (reference value: 0.10%); type: functional
[24] = system: A2780; test: Antiproliferative activity against human A2780 cells after 48 hrs by SRB method; type: functional, cell-based; details: A2780, 48 h; summary of the method: as §1
[25] = biological target: T1, Tubulin (Homo sapiens); test: Binding affinity to tubulin (unknown origin) at 4 uM after 30 mins by fluorescence assay; type: protein-complex assay; summary of the method: as §4
[26] = biological target: Tubulin; test: Inhibition of tubulin polymerization (unknown origin) by DAPI staining-based fluorescence microscopy; type: protein-complex assay, Homo sapiens
Summary of the method: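 Purified tubulin (99% pure; 20 μM as supplied) mixed with compound in general tubulin buffer (80 mM PIPES pH 6.9, 2.0 mM MgCl₂, 0.5 mM EGTA) with 1 mM GTP, 20% glycerol and DAPI reporter. Polymerization tracked kinetically at 37 °C as fluorescence rise (ex 360, em 450 nm). Duplicate wells per concentration. IC50 from at least two independent experiments.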

[27] = system: A2780; test: Antiproliferative activity against taxol-resistant human A2780 cells after 48 hrs by SRB method; type: functional, cell-based; details: A2780, 48 h; summary of the method: as §1
[28] = system: HepG2; test: Antiproliferative activity against human HepG2 cells after 48 hrs by SRB method; type: functional, cell-based; details: HepG2, 48 h; summary of the method: as §1

SMILES: CN(C)c1ccc(/C=C/C(=O)c2ccccc2-c2ccc(F)cc2)cc1
- Activity [1]: Dose-dependent effect
- IC50 [2]: 45 nM
- IC50 [3]: 110 nM
- Activity [4]: 9.38%
- Ratio IC50 [5]: 0.52
- Activity [6]: 34.43%
- Activity [7]: 36.61%
- Activity [8]: 41.02%
- Activity [9]: 45.45%
- Activity [10]: Active
- viability at 0.25 µM [11]: 25.9%
- Activity [12]: tde
- IC50 [13]: 130 nM
- Activity [14]: 75.71%
- Activity [15]: 69.1%
- Ratio IC50 [16]: 0.72
- Activity [17]: 33.86%
- Activity [18]: 83.88%
- Activity [19]: Active
- Activity [20]: 82.06%
- IC50 [21]: 73 nM
- Ratio IC50 [22]: 1.6
- Activity [23]: 42.86%
- IC50 [24]: 94 nM
- Activity [25]: Active
- IC50 [26]: 3600 nM
- IC50 [27]: 49 nM
- IC50 [28]: 47 nM
